Test results as given in ChEMBL document CHEMBL4325933, “Potent, Selective, and Cell-Penetrating Inhibitors of Kallikrein-Related Peptidase 4 Based on the Cyclic Peptide MCoTI-II” (ACS Med Chem Lett, 2018).
Positions of bridges follow the written chain, without caps; N, C: chain ends. Residues, ends and D or L forms follow the SMILES beside them.

Tests used:
Plasminogen = Plasminogen (Homo sapiens, UniProt P00747); assay: Inhibition of plasmin (unknown origin) using Ac-RM(O2)YR-pNA as substrate preincubated for 30 mins followed by substrate addition and measured for 7 mins by spectrophotometric method
Sequence of Plasminogen (P00747 97-580 limits assumed): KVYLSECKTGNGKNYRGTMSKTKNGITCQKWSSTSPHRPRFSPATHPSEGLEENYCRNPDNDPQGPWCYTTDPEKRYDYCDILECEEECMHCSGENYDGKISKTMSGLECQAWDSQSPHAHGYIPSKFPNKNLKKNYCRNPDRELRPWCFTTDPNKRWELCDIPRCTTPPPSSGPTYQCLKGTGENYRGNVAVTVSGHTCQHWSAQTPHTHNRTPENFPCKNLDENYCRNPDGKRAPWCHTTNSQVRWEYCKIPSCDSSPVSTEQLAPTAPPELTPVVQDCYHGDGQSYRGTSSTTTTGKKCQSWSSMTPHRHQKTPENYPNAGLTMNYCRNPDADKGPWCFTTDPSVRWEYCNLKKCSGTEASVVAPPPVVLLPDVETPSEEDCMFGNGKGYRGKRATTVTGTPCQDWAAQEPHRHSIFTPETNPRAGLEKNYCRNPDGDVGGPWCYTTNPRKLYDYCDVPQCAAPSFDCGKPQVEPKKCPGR
Sequence of Plasminogen (P00747 581-810 limits assumed): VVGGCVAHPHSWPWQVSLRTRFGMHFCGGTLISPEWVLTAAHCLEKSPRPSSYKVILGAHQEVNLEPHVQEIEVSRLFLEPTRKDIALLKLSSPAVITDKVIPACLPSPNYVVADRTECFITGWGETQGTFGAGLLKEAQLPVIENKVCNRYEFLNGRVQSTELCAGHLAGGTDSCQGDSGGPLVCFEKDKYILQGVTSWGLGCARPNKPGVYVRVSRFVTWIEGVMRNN

Homo sapiens [1] = species on record: Homo sapiens; assay: Selectivity ratio of Ki for KLK7 (unknown origin) expressed in Pichia pastoris strain X-33 to Ki for KLK4 (unknown origin) expressed in sf9 cells
Kallikrein-7 = Kallikrein-7 (Homo sapiens, UniProt P49862); assay: Inhibition of KLK7 (unknown origin) expressed in Pichia pastoris strain X-33 using KHLY-pNA as substrate preincubated for 30 mins followed by substrate addition and measured for 7 mins by spectrophotometric method
Sequence of Kallikrein-7 (P49862 whole entry): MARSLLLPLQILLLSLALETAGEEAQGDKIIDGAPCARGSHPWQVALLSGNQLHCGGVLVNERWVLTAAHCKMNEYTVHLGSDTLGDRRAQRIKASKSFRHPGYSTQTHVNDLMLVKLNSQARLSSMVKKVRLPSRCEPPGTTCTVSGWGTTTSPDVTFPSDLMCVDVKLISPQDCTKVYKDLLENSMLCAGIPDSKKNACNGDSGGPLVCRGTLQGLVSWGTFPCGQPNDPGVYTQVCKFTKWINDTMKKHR

[2] = Drug uptake in human HeLa cells at 4 uM using Alexa Fluor 488 conjugated test compound after 1 hr by trypan blue dye based flow cytometry relative to HIV-Tat; assay type: ADME, cell-based
Procedure, shortened: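 HeLa cells given Alexa Fluor 488-conjugated peptides (4 μM). Mean fluorescence measured by flow cytometry before and after trypan blue quenching of extracellular signal. Values normalized to the HIV-TAT positive control (post-trypan blue). Three independent experiments, SD; one-way ANOVA with Tukey's post hoc test.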

Homo sapiens [3] = species on record: Homo sapiens; assay: Selectivity ratio of Ki for factor 10a (unknown origin) to Ki for KLK4 (unknown origin) expressed in sf9 cells
Coagulation factor XII = molecular target: T1, Coagulation factor XII (Homo sapiens, UniProt P00748); assay: Inhibition of factor 12a (unknown origin) using Ac-QRFR-pNA as substrate preincubated for 30 mins followed by substrate addition and measured for 7 mins by spectrophotometric method
T1 sequence (P00748 whole entry): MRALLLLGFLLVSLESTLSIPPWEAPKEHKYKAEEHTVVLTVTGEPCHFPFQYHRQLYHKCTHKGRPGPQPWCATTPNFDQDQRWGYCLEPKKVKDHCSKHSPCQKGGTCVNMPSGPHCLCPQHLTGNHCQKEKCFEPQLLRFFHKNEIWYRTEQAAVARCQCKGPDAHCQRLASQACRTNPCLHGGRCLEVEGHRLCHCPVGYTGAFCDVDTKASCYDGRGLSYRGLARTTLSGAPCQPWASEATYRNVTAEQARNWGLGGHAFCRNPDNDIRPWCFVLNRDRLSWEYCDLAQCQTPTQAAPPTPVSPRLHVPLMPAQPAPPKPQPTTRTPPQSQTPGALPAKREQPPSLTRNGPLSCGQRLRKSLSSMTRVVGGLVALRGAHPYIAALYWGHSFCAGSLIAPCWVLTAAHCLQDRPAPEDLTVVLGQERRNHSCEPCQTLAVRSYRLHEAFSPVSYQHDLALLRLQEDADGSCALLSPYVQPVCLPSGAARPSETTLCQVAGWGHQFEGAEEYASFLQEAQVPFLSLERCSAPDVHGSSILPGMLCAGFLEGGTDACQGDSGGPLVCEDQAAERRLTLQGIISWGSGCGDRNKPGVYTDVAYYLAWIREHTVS

Kallikrein-5 = molecular target: T2, Kallikrein-5 (Homo sapiens, UniProt Q9Y337); assay: Inhibition of KLK5 (unknown origin) expressed in Pichia pastoris strain X-33 using Ac-YRSR-pNA as substrate preincubated for 30 mins followed by substrate addition and measured for 7 mins by spectrophotometric method
T2 sequence (Q9Y337 whole entry): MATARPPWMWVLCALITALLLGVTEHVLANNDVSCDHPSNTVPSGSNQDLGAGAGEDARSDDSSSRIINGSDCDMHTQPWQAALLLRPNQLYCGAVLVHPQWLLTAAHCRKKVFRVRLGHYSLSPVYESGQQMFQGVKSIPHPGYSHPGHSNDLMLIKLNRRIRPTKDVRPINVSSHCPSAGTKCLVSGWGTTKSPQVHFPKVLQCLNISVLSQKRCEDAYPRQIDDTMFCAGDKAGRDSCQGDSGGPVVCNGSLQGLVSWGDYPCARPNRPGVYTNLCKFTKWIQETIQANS

Homo sapiens [4] = species on record: Homo sapiens; assay: Selectivity ratio of Ki for KLK5 (unknown origin) expressed in Pichia pastoris strain X-33 to Ki for KLK4 (unknown origin) expressed in sf9 cells
Plasma kallikrein = Plasma kallikrein (Homo sapiens, UniProt P03952); assay: Inhibition of plasma kallikrein (unknown origin) using Ac-NLTR-pNA as substrate preincubated for 30 mins followed by substrate addition and measured for 7 mins by spectrophotometric method
Sequence of Plasma kallikrein (P03952 20-390 limits assumed): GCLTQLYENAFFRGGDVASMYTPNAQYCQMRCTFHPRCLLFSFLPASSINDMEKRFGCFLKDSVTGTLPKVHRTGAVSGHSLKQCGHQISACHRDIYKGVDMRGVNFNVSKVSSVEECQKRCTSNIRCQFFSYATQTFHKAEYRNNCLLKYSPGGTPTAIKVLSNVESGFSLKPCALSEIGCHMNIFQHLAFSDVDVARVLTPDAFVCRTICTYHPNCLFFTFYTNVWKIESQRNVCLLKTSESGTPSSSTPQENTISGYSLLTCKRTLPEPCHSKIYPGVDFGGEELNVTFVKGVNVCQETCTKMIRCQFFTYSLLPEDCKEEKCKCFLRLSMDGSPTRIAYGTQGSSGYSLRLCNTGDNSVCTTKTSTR
Sequence of Plasma kallikrein (P03952 391-638 limits assumed): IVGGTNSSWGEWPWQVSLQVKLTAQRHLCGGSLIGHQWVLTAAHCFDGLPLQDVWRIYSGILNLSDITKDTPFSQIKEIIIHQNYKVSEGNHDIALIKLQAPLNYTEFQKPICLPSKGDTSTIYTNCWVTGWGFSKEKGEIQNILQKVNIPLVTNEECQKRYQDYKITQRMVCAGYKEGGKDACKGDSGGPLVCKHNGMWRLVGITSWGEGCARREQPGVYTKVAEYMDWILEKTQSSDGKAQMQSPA

Homo sapiens [5] = species on record: Homo sapiens; assay: Selectivity ratio of Ki for factor 12a (unknown origin) to Ki for KLK4 (unknown origin) expressed in sf9 cells
Kallikrein-4 = Kallikrein-4 (Homo sapiens, UniProt Q9Y5K2); assay: Inhibition of KLK4 (unknown origin) expressed in sf9 cells using Ac-FVQR-pNA as substrate preincubated for 30 mins followed by substrate addition and measured for 7 mins by spectrophotometric method
Sequence of Kallikrein-4 (Q9Y5K2 whole entry): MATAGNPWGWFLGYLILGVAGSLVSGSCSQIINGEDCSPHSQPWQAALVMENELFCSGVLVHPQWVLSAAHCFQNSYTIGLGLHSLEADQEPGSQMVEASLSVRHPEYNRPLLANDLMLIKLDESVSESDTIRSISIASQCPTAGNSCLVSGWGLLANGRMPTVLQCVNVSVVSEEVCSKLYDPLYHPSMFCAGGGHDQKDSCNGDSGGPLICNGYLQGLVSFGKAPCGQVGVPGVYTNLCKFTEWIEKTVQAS

[6] = Stability in human serum at 200 uM up to 24 hrs by RP-HPLC analysis; assay type: ADME, cell-free
Procedure, shortened: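 Peptides incubated in human serum for up to 24 h. At each time point, the area of the peptide peak on analytical HPLC is expressed as a percentage of the peptide peak in PBS at 0 h. Three independent experiments, SD.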

Prothrombin = Prothrombin (Homo sapiens, UniProt P00734); assay: Inhibition of thrombin (unknown origin) using Bz-FVR-pNA as substrate preincubated for 30 mins followed by substrate addition and measured for 7 mins by spectrophotometric method
Trypsin = Trypsin (Homo sapiens, UniProt P07477+P07478+P35030); assay: Inhibition of trypsin (unknown origin) using Bz-FVR-pNA as substrate preincubated for 30 mins followed by substrate addition and measured for 7 mins by spectrophotometric method; assay type: protein assay
Homo sapiens [7] = species on record: Homo sapiens; assay: Selectivity ratio of Ki for plasma kallikrein (unknown origin) to Ki for KLK4 (unknown origin) expressed in sf9 cells
Coagulation factor X = Coagulation factor X (Homo sapiens, UniProt P00742); assay: Inhibition of factor 10a (unknown origin) using Ac-QRSR-pNA as substrate preincubated for 30 mins followed by substrate addition and measured for 7 mins by spectrophotometric method
Sequence of Coagulation factor X (P00742 41-179 limits assumed): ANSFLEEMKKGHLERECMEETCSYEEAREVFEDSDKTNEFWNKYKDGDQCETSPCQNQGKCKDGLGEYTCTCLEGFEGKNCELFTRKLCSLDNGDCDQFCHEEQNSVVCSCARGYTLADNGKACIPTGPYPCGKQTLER
Sequence of Coagulation factor X (P00742 235-488 limits assumed): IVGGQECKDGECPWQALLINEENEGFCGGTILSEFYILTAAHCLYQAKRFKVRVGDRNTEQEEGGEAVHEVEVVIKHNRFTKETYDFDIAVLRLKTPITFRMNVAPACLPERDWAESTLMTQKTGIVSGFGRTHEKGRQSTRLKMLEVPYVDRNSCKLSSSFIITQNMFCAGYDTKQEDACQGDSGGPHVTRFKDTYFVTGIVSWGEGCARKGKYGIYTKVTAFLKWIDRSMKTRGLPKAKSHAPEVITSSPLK

Kallikrein-14 = molecular target: T3, Kallikrein-14 (Homo sapiens, UniProt Q9P0G3); assay: Inhibition of KLK14 (unknown origin) expressed in sf9 cells using Ac-YANR-pNA as substrate preincubated for 30 mins followed by substrate addition and measured for 7 mins by spectrophotometric method
T3 sequence (Q9P0G3 whole entry): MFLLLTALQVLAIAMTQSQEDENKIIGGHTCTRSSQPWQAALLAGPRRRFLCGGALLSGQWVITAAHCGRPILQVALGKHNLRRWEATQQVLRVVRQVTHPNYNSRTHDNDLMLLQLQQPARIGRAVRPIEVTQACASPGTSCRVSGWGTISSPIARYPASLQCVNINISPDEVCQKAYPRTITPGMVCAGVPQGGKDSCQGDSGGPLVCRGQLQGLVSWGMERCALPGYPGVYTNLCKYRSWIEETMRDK

Homo sapiens [8] = species on record: Homo sapiens; assay: Selectivity ratio of Ki for thrombin (unknown origin) to Ki for KLK4 (unknown origin) expressed in sf9 cells
HeLa = assay: Cytotoxicity against human HeLa cells up to 64 uM after 2 hrs by resazurin dye based assay; assay type: cell-based
Procedure, shortened: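 HeLa cells exposed to peptides for 2 h, concentrations up to 64 μM. Resazurin then added for 18 h at 37 °C. Resorufin absorbance read at 540 and 620 nm, and viability % expressed as the A620/A540 ratio. Three independent experiments, standard deviation.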

Homo sapiens [9] = species on record: Homo sapiens; assay: Selectivity ratio of Ki for plasmin (unknown origin) to Ki for KLK4 (unknown origin) expressed in sf9 cells
Homo sapiens [10] = species on record: Homo sapiens; assay: Selectivity ratio of Ki for KLK14 (unknown origin) expressed in sf9 cells to Ki for KLK4 (unknown origin) expressed in sf9 cells

Ki (Plasminogen): > 10 µM
Ki (Kallikrein-7): > 10 µM
Drug uptake [2]: 23%
Ki (Coagulation factor XII): > 10 µM
Ki (Kallikrein-5): > 10 µM
Ki (Plasma kallikrein): > 10 µM
Ki (Kallikrein-4): 0.0001 µM
Stability [6]: Stable
Ki (Prothrombin): > 10 µM
Ki (Trypsin): 0.031 µM
Ki (Coagulation factor X): 0.5 µM
Ki (Kallikrein-14): > 10 µM
Compound: CC[C@H](C)[C@@H]1NC(=O)[C@@H]2CSSC[C@@H]3NC(=O)[C@H](Cc4ccccc4)NC(=O)CNC(=O)CNC(=O)[C@H](CC(=O)O)NC(=O)[C@H](CO)NC(=O)CNC(=O)[C@H](CO)NC(=O)CNC(=O)[C@@H]4CSSC[C@H](NC(=O)[C@H](CC(=O)O)NC(=O)[C@H](CO)NC(=O)[C@H](CC(=O)O)NC(=O)[C@H](CCCNC(=N)N)NC(=O)[C@H](CCCNC(=N)N)NC(=O)[C@H](CSSC[C@H](NC1=O)C(=O)N[C@@H](CCCNC(=N)N)C(=O)NCC(=O)N[C@@H](CC(N)=O)C(=O)NCC(=O)N[C@@H](Cc1ccc(O)cc1)C(=O)N4)NC(=O)[C@H](CCCCN)NC(=O)[C@H](CCCCN)NC(=O)[C@H](CC(C)C)NC(=O)[C@H]([C@@H](C)CC)NC(=O)[C@H](CCCNC(=N)N)NC(=O)[C@H](CCC(N)=O)NC3=O)C(=O)N1CCC[C@H]1C(=O)NCC(=O)N[C@@H](C)C(=O)N2 (cyclo(ACICRGNGYCGSGSDGGFCQRILKKCRRDSDCPG); disulfide 2-19, 4-26, 10-32)
Ratio Ki (Homo sapiens [1]): > 100000
Ratio Ki (Homo sapiens [3]): 5000
Ratio Ki (Homo sapiens [4]): > 100000
Ratio Ki (Homo sapiens [5]): > 100000
Ratio Ki (Homo sapiens [7]): > 100000
Ratio Ki (Homo sapiens [8]): > 100000
Activity (HeLa): Non-Toxic
Ratio Ki (Homo sapiens [9]): > 100000
Ratio Ki (Homo sapiens [10]): > 100000
